Data on 13 compounds can be found in ChEMBL document CHEMBL1126069, “Synthesis of high affinity fluorine-substituted ligands for the androgen receptor. Potential agents for imaging prostatic cancer by positron emission tomography” (J Med Chem, 1992).

The target in test [1] is T1, Mineralocorticoid receptor (Rattus norvegicus) (UniProt P22199).
T1 sequence (whole entry): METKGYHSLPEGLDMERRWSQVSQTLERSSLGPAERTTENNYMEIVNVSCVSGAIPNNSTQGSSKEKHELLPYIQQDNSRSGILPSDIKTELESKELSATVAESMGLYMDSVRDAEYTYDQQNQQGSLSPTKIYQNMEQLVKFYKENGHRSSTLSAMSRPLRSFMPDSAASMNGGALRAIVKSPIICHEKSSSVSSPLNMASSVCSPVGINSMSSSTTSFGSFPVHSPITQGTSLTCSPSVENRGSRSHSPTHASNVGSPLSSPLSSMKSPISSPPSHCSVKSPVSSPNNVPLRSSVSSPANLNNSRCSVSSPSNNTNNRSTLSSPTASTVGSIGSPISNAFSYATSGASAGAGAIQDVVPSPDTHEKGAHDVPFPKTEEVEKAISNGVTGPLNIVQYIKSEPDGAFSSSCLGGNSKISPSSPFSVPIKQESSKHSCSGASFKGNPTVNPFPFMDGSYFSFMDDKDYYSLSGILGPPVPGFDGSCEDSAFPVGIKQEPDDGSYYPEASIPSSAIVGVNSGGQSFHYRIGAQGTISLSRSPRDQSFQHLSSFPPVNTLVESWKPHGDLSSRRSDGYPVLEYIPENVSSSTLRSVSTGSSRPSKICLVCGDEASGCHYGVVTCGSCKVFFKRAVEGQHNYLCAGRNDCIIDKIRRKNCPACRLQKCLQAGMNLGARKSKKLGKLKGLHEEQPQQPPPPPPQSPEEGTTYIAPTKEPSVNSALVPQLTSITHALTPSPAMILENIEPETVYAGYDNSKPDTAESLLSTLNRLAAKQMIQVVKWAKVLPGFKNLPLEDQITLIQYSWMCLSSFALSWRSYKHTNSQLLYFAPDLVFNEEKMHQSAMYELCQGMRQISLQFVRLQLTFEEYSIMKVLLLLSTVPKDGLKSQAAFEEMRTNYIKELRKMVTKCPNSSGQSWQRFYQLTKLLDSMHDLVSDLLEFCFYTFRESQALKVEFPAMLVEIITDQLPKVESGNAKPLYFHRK
Description: Displacement of [3H]aldosterone from rat Mineralocorticoid receptor. The essentials: (§1)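 Competitive radiometric binding assay giving relative binding affinities. The reference standards were R5020 for rat PgR, aldosterone for rat MR and estradiol for human SBP.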
A general note: Loss of bound radioactivity is the signal in a displacement assay; it reports binding, not function.

The species entered for test [2] is Rattus norvegicus. Description: Relative affinity for rat androgen receptor(AR) and progesterone receptor(PgR). The essentials:
(§2)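 Each ratio is AR relative binding affinity divided by the RBA for PgR, MR or SBP. The AR source was ventral prostate cytosol from mature male Holtzman rats orchidectomized 24 h before. Cytosol was preincubated with triamcinolone acetonide to block PgR and corticosteroid receptors. [3H]R1881 served as tracer, incubated 18 h at 0 °C. Free ligand was removed with dextran-coated charcoal, 15 min at 0 °C. AR RBA is on a percent scale versus R1881.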

Test [3] concerns the target T2, Sex hormone-binding globulin (Homo sapiens) (UniProt P04278).
T2 sequence (whole entry): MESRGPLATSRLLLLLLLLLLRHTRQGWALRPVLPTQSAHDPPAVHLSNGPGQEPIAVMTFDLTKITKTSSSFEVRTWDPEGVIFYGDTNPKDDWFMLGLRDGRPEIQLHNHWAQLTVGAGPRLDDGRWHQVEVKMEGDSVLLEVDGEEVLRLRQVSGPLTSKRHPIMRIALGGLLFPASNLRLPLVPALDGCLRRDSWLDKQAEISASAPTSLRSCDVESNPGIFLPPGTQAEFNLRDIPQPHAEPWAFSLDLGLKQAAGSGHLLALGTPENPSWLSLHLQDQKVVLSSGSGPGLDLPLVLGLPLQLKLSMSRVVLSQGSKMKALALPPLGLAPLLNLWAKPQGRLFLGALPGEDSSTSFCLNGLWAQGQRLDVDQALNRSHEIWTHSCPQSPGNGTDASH
Description: Displacement of [3H]estradiol from human Sex steroid binding protein (SBP). Put shortly:
as §1

Test [4] is described as follows: Relative affinity for rat androgen receptor(AR) and human Sex steroid binding protein (SBP). Put shortly: as §2
Test [5] is filed under the species Rattus norvegicus. Nature of the test: Relative affinity for rat androgen receptor(AR) and mineralocorticoid receptor(MR). Put shortly:
as §2

Test [6] addresses T3, Progesterone receptor (Rattus norvegicus) (UniProt Q63449).
T3 sequence (whole entry): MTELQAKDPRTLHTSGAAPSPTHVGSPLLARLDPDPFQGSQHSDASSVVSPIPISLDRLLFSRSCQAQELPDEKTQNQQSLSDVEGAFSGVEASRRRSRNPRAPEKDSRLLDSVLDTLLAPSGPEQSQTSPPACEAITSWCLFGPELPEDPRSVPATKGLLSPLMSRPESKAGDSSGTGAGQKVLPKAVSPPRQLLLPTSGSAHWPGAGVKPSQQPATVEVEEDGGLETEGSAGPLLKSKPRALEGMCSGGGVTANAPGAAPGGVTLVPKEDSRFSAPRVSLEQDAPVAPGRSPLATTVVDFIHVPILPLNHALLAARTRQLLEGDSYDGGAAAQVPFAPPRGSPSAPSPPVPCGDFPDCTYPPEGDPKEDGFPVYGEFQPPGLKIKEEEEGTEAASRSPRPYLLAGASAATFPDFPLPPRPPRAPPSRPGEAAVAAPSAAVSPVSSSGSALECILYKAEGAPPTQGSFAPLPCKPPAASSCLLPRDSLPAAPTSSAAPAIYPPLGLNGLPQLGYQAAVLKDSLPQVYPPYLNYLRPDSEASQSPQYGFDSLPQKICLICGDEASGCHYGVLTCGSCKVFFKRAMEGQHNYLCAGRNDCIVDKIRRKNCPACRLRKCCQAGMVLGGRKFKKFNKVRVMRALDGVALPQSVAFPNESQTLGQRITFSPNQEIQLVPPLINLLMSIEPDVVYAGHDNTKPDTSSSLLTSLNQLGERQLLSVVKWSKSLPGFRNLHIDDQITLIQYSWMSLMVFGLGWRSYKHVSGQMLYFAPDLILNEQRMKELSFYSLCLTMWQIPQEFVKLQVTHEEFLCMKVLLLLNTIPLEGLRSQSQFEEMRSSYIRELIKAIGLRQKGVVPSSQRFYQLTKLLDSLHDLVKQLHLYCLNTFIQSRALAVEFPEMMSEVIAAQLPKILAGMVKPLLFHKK
Description: Displacement of [3H]R5020 from rat progesterone receptor(PgR). Put shortly: as §1

In the case of `C[C@@H]1CC2=CC(=O)CC[C@@H]2C2CC[C@@]3(C)C(C[C@@H](F)[C@]3(C)O)C21` (some centres not stated), the relative binding affinity (RBA) in test [1] was determined as 0.37; in test [3] it was 3.1; in test [6] it was 14.4. In addition, the RBA ratio in the test filed under Rattus norvegicus [2] turned out to be 2.6; in test [4], 12; in the test listed under Rattus norvegicus [5], 101.

Regarding `C[C@]12CC[C@H]3[C@@H](CCC4=CC(=O)CC[C@@H]43)[C@@H]1CC[C@@H]2O`, the relative binding affinity (RBA) in test [1] stood at 2; in test [3] it was 29.9; in test [6], 3.1.

With `C[C@@H]1CC2=CC(=O)CC[C@@H]2C2CC[C@@]3(C)C(CC[C@@H]3O)C21` (some centres not stated), the relative binding affinity (RBA) stood at 0.74 in test [1], 28.7 in test [3] and 3.7 in test [6]. In addition, the RBA ratio in the test filed under Rattus norvegicus [2] worked out at 42.1; in test [4], 5.4; in the test filed under Rattus norvegicus [5] it was 210.

For `C[C@]1(O)CC[C@H]2[C@@H]3CCC4=CC(=O)CCC4=C3C=C[C@@]21C`, the results for the relative binding affinity (RBA) in test [1], in test [3] and in test [6] were 25.4, 4 and 43.7, respectively. Besides, the RBA ratio was determined as 2.3 in the test listed under Rattus norvegicus [2], 25 in test [4] and 3.9 in the test filed under Rattus norvegicus [5].

Turning to `C[C@]12CC[C@H]3[C@@H](CCC4CC(=O)CC[C@@]43C)[C@@H]1C[C@H](F)[C@@H]2O` (some centres not stated), the values for the relative binding affinity (RBA) in test [1], in test [3] and in test [6] were 0.06, 385 and 0.12, respectively. Besides, the RBA ratio in the test listed under Rattus norvegicus [2] was 356; in test [4], 0.16; in the test filed under Rattus norvegicus [5], 689.

For `C[C@]12C=CC3=C4CCC(=O)C=C4CCC3C1CC[C@@]2(O)CF` (some centres not stated), the figures for the relative binding affinity (RBA) in test [1], in test [3] and in test [6] were 4.5, 2.2 and 10.5, respectively. In addition, the RBA ratio in the test filed under Rattus norvegicus [2] worked out at 1.8; in test [4], 8.5; in the test filed under Rattus norvegicus [5] it was 4.2.

Regarding `C[C@@H]1CC2=CC(=O)CC[C@@H]2C2CC[C@@]3(C)C(C[C@@H](F)[C@@H]3O)C21` (some centres not stated), the relative binding affinity (RBA) is 0.21 in test [1], 4.01 in test [3] and 5.7 in test [6]. Moreover, the RBA ratio in the test listed under Rattus norvegicus [2] stood at 3.8; in test [4], 5.5; in the test listed under Rattus norvegicus [5] it was 104.

With `C[C@]12CC[C@H]3[C@@H](CCC4=CC(=O)CC[C@@]43C)[C@@H]1CC[C@@H]2O`, the figures for the relative binding affinity (RBA) in test [1], in test [3] and in test [6] were 4.19, 417 and 0.09, respectively.

As for `C[C@@H]1CC2=CC(=O)CC[C@@H]2C2CC[C@@]3(C)C(CC[C@]3(C)O)C21` (some centres not stated), the relative binding affinity (RBA) in test [1] was determined as 5.7; in test [3] it was 19; in test [6], 20.4. Moreover, the RBA ratio is 5.8 in the test filed under Rattus norvegicus [2], 6.2 in test [4] and 20.7 in the test listed under Rattus norvegicus [5].

Take `C[C@@H]1CC2=CC(=O)CC[C@@H]2C2CC[C@@]3(C)C(C[C@H](F)[C@]3(C)O)C21` (some centres not stated): the relative binding affinity (RBA) in test [1] worked out at 0.08; in test [3] it was 1.3; in test [6], 3. Besides, the RBA ratio in the test listed under Rattus norvegicus [2] came to 10.3; in test [4], 23.7; in the test listed under Rattus norvegicus [5], 385.

Regarding `C[C@]12CC[C@H]3[C@@H](CCC4CC(=O)CC[C@@]43C)[C@@H]1C[C@@H](F)[C@@H]2O` (some centres not stated), the relative binding affinity (RBA) in test [1] came out at 0.05; in test [3], 228; in test [6], 0.07. Also, the RBA ratio in the test filed under Rattus norvegicus [2] was found to be 56.1; in test [4], 0.02; in the test listed under Rattus norvegicus [5], 75.5.

Take `C[C@@H]1CC2=CC(=O)CC[C@@H]2C2CC[C@@]3(C)C(C[C@H](F)[C@@H]3O)C21` (some centres not stated): the relative binding affinity (RBA) in test [1] was determined as 0.05; in test [3], 3.75; in test [6] it was 1.6. Besides, the RBA ratio in the test filed under Rattus norvegicus [2] is 23.4; in test [4], 9.7; in the test filed under Rattus norvegicus [5], 730.

`C[C@@H]1CC2=CC(=O)CC[C@@H]2C2CC[C@@]3(C)C(CC[C@@]3(O)CF)C21` (some centres not stated): the relative binding affinity (RBA) in test [1] stood at 0.86; in test [3], 3; in test [6], 10.3. Further, the RBA ratio was 5.2 in the test listed under Rattus norvegicus [2], 17.7 in test [4] and 61.9 in the test listed under Rattus norvegicus [5].
